In brackets after ≈: the same amount, converted by molar mass. Activity calls are given as the source filed them. The calls are words filed in the database; no cut-off is given here.
Tests used:
[1] = molecular target: T1, Salicyl-AMP ligase / salicyl-S-ArCP synthetase (Mycobacterium tuberculosis, UniProt P71716); assay: Inhibition of Mycobacterium tuberculosis recombinant MbtA expressed in Escherichia coli by ATP-PPi exchange assay; conditions: read-out: Ki(app)
T1 sequence (P71716 whole entry): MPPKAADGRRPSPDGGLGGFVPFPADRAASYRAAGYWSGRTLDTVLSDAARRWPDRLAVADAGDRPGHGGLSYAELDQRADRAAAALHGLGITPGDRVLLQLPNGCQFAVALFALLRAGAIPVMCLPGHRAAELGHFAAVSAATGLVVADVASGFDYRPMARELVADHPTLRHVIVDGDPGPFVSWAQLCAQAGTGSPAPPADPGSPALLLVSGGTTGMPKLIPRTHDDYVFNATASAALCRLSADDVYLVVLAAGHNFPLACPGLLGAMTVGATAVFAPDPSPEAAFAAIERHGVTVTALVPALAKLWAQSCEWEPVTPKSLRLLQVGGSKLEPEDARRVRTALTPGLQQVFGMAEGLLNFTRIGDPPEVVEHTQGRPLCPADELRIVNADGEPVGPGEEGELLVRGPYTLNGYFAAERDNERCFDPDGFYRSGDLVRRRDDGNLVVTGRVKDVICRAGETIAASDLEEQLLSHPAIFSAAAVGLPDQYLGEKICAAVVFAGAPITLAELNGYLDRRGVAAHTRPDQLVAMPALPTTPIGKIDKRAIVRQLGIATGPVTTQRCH

[2] = test system: Mycobacterium tuberculosis; assay: Antitubercular activity against Mycobacterium tuberculosis H37Rv in iron-deficient GAST medium after 10 to 14 days by broth dilution method; format: functional
Method in brief: (§1)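 MIC99 by broth microdilution in quadruplicate in GAST, either iron-deficient or supplemented with 200 µM FeCl3. Compounds were added from DMSO stocks, with DMSO-treated controls. Inoculum was 10⁴-10⁵ cells/assay, incubation 37 °C for 10-14 days, and growth read as OD620. MIC99 is the lowest concentration completely inhibiting observable growth.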

[3] = test system: Mycobacterium tuberculosis; assay: Antitubercular activity against Mycobacterium tuberculosis H37Rv in iron-replete GAST medium after 10 to 14 days by broth dilution method; format: functional; method in brief: as §1
Vero = assay: Cytotoxicity against african green money Vero cells after 48 hrs by MTT assay; format: cell-based; conditions: Chlorocebus sabaeus
Oryctolagus cuniculus = organism: Oryctolagus cuniculus; assay: Inhibition of protein synthesis in T7 coupled rabbit reticulocyte system by luciferase based translation assay; format: functional
[4] = test system: Mycobacterium tuberculosis; assay: Ratio of MIC99 for Mycobacterium tuberculosis H37Rv in iron-replete GAST medium to MIC99 for Mycobacterium tuberculosis H37Rv in iron-deficient GAST medium; format: functional
[5] = Therapeutic index, ratio of IC50 for african green money Vero cells to MIC99 for Mycobacterium tuberculosis H37Rv; format: cell-based; conditions: monkey

Row | Compound | Ki [1] [nM] | MIC99 [2] [µM] | MIC99 [3] [µM] | IC50 (Vero) [nM] | Activity (Oryctolagus cuniculus) | Ratio [4] | selectivity ratio [5]
1 | Nc1nc(-c2cccc(-c3ccccc3)c2)nc2c1ncn2[C@@H]1O[C@H](COS(=O)(=O)NC(=O)c2ccccc2O)[C@@H](O)[C@H]1O | 1.4 | 25 (≈ 15.5 µg/mL) | > 50 | > 100000 | – | – | –
2 | Nc1ncnc2c1ncn2[C@@H]1O[C@H](COS(N)(=O)=O)[C@@H](O)[C@H]1O | – | – | – | – | Active | – | –
3 | Nc1ncnc2c1nc(N)n2[C@@H]1O[C@H](COS(=O)(=O)NC(=O)c2ccccc2O)[C@@H](O)[C@H]1O | 183000 | > 50 | > 50 | > 100000 | – | – | –
4 | CC(C)Nc1ncnc2c1ncn2[C@@H]1O[C@H](COS(=O)(=O)[N-]C(=O)c2ccccc2O)[C@@H](O)[C@H]1O.[Na+] | 7 | 25 | > 100 | > 100000 | – | >4 | –
5 | Nc1nc(-c2ccccc2-c2ccccc2)nc2c1ncn2[C@@H]1O[C@H](COS(=O)(=O)NC(=O)c2ccccc2O)[C@@H](O)[C@H]1O | 47 | > 50 | > 50 | > 100000 | – | – | –
6 | CC(C)CNc1ncnc2c1ncn2[C@@H]1O[C@H](COS(=O)(=O)NC(=O)c2ccccc2O)[C@@H](O)[C@H]1O | 1140 | > 100 | > 100 | > 100000 | – | – | –
7 | Nc1ncnc2c1nc(Br)n2[C@@H]1O[C@H](COS(=O)(=O)NC(=O)c2ccccc2O)[C@@H](O)[C@H]1O | 2050 | > 50 | > 50 | > 100000 | – | – | –
8 | CCN(CC)CC.Nc1nc(Nc2ccccc2)nc2c1ncn2[C@@H]1O[C@H](COS(=O)(=O)NC(=O)c2ccccc2O)[C@@H](O)[C@H]1O | 0.94 | 0.049 | 0.39 | > 100000 | – | 8 | > 2000
9 | CCN(CC)CC.Nc1ncnc2c1ccn2[C@@H]1O[C@H](COS(=O)(=O)NC(=O)c2ccccc2O)[C@@H](O)[C@H]1O | 24.3 | 6.25 | 50 | > 100000 | – | 8 | –
10 | [N-]=[N+]=Nc1nc2c(N)ncnc2n1[C@@H]1O[C@H](COS(=O)(=O)NC(=O)c2ccccc2O)[C@@H](O)[C@H]1O | 42500 | > 50 | > 50 | > 100000 | – | – | –
11 | O=C(NS(=O)(=O)OC[C@H]1O[C@@H](n2cnc3c(NC4CCC4)ncnc32)[C@H](O)[C@@H]1O)c1ccccc1O | 124 | > 100 | > 100 | > 100000 | – | – | –
12 | CCN(CC)CC.O=C(NS(=O)(=O)OC[C@H]1O[C@@H](n2cnc3c(NC4CC4)ncnc32)[C@H](O)[C@@H]1O)c1ccccc1O | 1.85 | 0.098 | 6.25 | > 100000 | – | 64 | –
13 | CCCNc1ncnc2c1ncn2[C@@H]1O[C@H](COS(=O)(=O)NC(=O)c2ccccc2O)[C@@H](O)[C@H]1O.CCN(CC)CC | 3.5 | 0.39 | 1.56 | > 100000 | – | 4 | –
14 | CN(C)c1ncnc2c1ncn2[C@@H]1O[C@H](COS(=O)(=O)NC(=O)c2ccccc2O)[C@@H](O)[C@H]1O | 380 | 50 (≈ 24.7 µg/mL) | – | > 100000 | – | – | –
15 | Nc1nc(-c2ccc(-c3ccccc3)cc2)nc2c1ncn2[C@@H]1O[C@H](COS(=O)(=O)NC(=O)c2ccccc2O)[C@@H](O)[C@H]1O | 0.99 | 25 (≈ 15.5 µg/mL) | > 50 | > 100000 | – | – | –
16 | O=C(NS(=O)(=O)OC[C@H]1O[C@@H](n2cnc3c(NC4CCCC4)ncnc32)[C@H](O)[C@@H]1O)c1ccccc1O | 9410 | > 100 | > 100 | > 100000 | – | – | –
17 | CNc1ncnc2c1ncn2[C@@H]1O[C@H](COS(=O)(=O)[N-]C(=O)c2ccccc2O)[C@@H](O)[C@H]1O.[Na+] | 1.6 | 0.39 | 1.56 | > 100000 | – | 4 | –
18 | Nc1nc(-c2ccccc2)nc2c1ncn2[C@@H]1O[C@H](COS(=O)(=O)NC(=O)c2ccccc2O)[C@@H](O)[C@H]1O | – | 0.049 (≈ 0.0266 µg/mL) | 0.39 (≈ 0.212 µg/mL) | > 100000 | – | – | –
19 | O=C(NS(=O)(=O)OC[C@H]1O[C@@H](n2cnc3c(=O)[nH]cnc32)[C@H](O)[C@@H]1O)c1ccccc1O | 800 | > 100 | > 100 | > 100000 | – | – | –
20 | O=C(NS(=O)(=O)OC[C@H]1O[C@@H](n2cnc3c(NCc4ccccc4)ncnc32)[C@H](O)[C@@H]1O)c1ccccc1O | 8260 | > 100 | > 100 | > 100000 | – | – | –
21 | CCN(CC)CC.Nc1nc(I)nc2c1ncn2[C@@H]1O[C@H](COS(=O)(=O)NC(=O)c2ccccc2O)[C@@H](O)[C@H]1O | 3.03 | 0.19 | 3.12 | > 100000 | – | 16 | –
22 | CCN(CC)CC.Nc1nc(C#Cc2ccccc2)nc2c1ncn2[C@@H]1O[C@H](COS(=O)(=O)NC(=O)c2ccccc2O)[C@@H](O)[C@H]1O | 0.4 | 0.049 | 0.39 | > 100000 | – | 8 | > 2000
23 | CCN(CC)CC.Nc1cccc2c1ccn2C1CC(COS(=O)(=O)NC(=O)c2ccccc2O)[C@@H](O)[C@H]1O (single isomer, unassigned) | 20.1 | 6.25 | 50 | > 100000 | – | 8 | –
24 | CCNc1ncnc2c1ncn2[C@@H]1O[C@H](COS(=O)(=O)[N-]C(=O)c2ccccc2O)[C@@H](O)[C@H]1O.[Na+] | 4.4 | 0.39 | 1.56 | > 100000 | – | 4 | –
